Assay results as given in BindingDB's records for doi:10.1016/j.ejmech.2016.09.032 (China Pharmaceutical University, 2017).
pIC50: −log10 of the molar value.

How the values were obtained:
[1] = biological target: T1, Integrin alpha-IIb/beta-3 (Homo sapiens, UniProt P08514+P05106); assay: Antagonist activity at GP2b/GP3a receptor in human platelet rich plasma assessed as inhibition of ADP-induced platelet aggregation preincubated for 1 min followed by ADP addition by aggregometric method
How it was run: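 Human PRP from apheresis platelets, PPP from centrifugation at 3000r/min for 10 min used as reference. Compound in saline or 0.2% aqueous DMSO added to PRP, incubated 1 min, then ADP 20 μM (per table footnotes; methods list 10 μM) added. Light transmission aggregometry at 37°C, maximal aggregation vs PPP. Inhibition relative to control aggregation ratio. IC50 from at least four concentrations.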

[2] = biological target: T1, Integrin alpha-IIb/beta-3; assay: Antagonist activity at GP2b/GP3a receptor in human platelet rich plasma assessed as inhibition of collagen-induced platelet aggregation preincubated for 1 min […] by aggregometric method
How it was run: (§1)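 Aggregometry at 37°C in human apheresis PRP, PPP as reference. Compound in saline or 0.2% aqueous DMSO preincubated 1 min before inducer: collagen 1 μg/ml, thrombin 0.26 U/ml or U46619 2 μM (figure and table values; methods state 9 μg/ml, 1 U/ml, 6 μM). Percent inhibition vs control. IC50 from at least four concentrations, means of two to three dose-response curves.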

[3] = biological target: T1, Integrin alpha-IIb/beta-3; assay: Antagonist activity at GP2b/GP3a receptor in human platelet rich plasma assessed as inhibition of U46619-induced platelet aggregation preincubated for 1 min […] by aggregometric method; how it was run: as §1
[4] = biological target: T1, Integrin alpha-IIb/beta-3; assay: Antagonist activity at GP2b/GP3a receptor in human platelet rich plasma assessed as inhibition of thrombin-induced platelet aggregation preincubated for 1 min […] by aggregometric method; how it was run: as §1

T1 sequence (P05106 27-788 limits assumed): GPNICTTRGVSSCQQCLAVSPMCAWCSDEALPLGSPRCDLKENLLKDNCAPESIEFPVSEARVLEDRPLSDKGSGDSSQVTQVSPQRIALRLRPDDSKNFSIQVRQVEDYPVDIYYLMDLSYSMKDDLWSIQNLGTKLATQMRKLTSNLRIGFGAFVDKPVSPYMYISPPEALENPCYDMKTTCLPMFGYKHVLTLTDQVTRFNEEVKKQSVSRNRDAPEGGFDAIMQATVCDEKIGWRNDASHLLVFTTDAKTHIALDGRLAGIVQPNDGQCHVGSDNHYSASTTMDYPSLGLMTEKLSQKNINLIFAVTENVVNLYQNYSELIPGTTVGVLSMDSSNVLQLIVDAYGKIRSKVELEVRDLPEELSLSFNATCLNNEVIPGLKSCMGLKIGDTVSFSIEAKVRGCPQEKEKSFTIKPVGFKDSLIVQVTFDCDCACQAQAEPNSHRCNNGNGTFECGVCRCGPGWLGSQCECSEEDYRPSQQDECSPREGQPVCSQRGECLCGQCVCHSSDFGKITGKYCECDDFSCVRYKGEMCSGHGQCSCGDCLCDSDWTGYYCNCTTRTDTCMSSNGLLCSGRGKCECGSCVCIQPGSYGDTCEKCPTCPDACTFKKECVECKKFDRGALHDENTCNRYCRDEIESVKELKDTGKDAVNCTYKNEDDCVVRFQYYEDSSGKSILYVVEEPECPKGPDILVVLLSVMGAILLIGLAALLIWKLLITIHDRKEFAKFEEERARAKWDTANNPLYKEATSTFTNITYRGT
T1 sequence (P08514 32-887 limits assumed): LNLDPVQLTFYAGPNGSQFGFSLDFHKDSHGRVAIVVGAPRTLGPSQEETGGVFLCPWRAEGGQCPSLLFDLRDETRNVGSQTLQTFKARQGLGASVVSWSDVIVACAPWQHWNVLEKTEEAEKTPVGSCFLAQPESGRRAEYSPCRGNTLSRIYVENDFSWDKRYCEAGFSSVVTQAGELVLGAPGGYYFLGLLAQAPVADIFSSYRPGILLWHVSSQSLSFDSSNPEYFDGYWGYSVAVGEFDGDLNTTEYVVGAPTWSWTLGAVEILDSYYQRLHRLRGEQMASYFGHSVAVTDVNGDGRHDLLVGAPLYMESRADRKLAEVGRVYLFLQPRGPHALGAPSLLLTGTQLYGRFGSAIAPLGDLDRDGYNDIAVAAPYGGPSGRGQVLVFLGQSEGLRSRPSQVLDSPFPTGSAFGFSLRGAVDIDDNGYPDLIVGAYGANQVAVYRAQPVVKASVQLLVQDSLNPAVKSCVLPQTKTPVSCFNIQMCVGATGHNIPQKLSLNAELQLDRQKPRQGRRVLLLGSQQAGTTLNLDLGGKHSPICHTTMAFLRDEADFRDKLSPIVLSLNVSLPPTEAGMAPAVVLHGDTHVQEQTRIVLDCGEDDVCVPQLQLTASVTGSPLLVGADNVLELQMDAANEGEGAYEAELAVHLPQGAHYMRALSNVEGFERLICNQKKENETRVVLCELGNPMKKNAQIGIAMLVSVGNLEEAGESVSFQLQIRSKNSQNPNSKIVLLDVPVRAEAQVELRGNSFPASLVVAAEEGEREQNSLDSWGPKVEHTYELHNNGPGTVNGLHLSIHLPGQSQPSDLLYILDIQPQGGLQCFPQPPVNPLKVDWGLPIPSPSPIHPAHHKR
T1 sequence (P08514 891-1039 limits assumed): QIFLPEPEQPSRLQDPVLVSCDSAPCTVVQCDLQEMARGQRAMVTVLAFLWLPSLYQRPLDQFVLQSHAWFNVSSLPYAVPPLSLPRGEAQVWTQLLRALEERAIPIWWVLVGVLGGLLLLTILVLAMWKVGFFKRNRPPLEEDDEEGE

SMILES | pIC50 [1] | further results
O=C(NC(Cc1ccc2cc(OCCCN3CCNCC3)ccc2c1)C(=O)O)c1cc(Cl)cc(Cl)c1 (centres undefined) | 4.61 | 
O=C(O)C(Cc1ccc2cc(OCCN3CCNCC3)ccc2c1)NS(=O)(=O)c1ccc(Br)cc1 (centres undefined) | 4.89 | 
COc1ccc(C(=O)NC(Cc2ccc3cc(OCCCN4CCNCC4)ccc3c2)C(=O)O)cc1 (centres undefined) | 4.90 | 
O=C(NC(Cc1ccc2cc(OCCCN3CCNCC3)ccc2c1)C(=O)O)c1cccc(F)c1 (centres undefined) | 5.20 | 
O=C(NC(Cc1ccc2cc(OCCCN3CCNCC3)ccc2c1)C(=O)O)c1ccccc1 (centres undefined) | 5.10 | 
O=C(O)C(Cc1ccc2cc(OCCC3CCNCC3)ccc2c1)NS(=O)(=O)c1ccc(Br)cc1 (centres undefined) | < 4.00 | 
O=C(O)C(Cc1ccc2cc(OCCCC3CCNCC3)ccc2c1)NS(=O)(=O)c1ccc(Br)cc1 (centres undefined) | < 4.00 | 
O=C(O)C(Cc1ccc2cc(OCCCCN3CCNCC3)ccc2c1)NS(=O)(=O)c1ccc(Br)cc1 (centres undefined) | 4.73 | 
O=C(O)C(Cc1ccc2cc(OCC3CCNCC3)ccc2c1)NS(=O)(=O)c1ccc(Br)cc1 (centres undefined) | < 4.00 | 
O=C(NC(Cc1ccc2cc(OCCCN3CCNCC3)ccc2c1)C(=O)O)c1ccc(F)cc1 (centres undefined) | 5.12 | 

Compounds with a higher pIC50 [1], results first:

pIC50 [1] | SMILES | further results
5.27 | CCCC(=O)NC(Cc1ccc2cc(OCCCN3CCNCC3)ccc2c1)C(=O)O (centres undefined) | 
6.74 | O=C(O)C(Cc1ccc2cc(OCCCN3CCNCC3)ccc2c1)NS(=O)(=O)c1ccccc1 (centres undefined) | pIC50 [2]: 5.88; pIC50 [3]: 6.00; pIC50 [4]: 6.28
5.68 | N=C(N)c1ccc(COc2ccc3cc(CC(NC(=O)c4ccc([N+](=O)[O-])cc4)C(=O)O)ccc3c2)cc1 (centres undefined) | 
6.70 | O=C(O)C(Cc1ccc2cc(OCCCN3CCNCC3)ccc2c1)NS(=O)(=O)c1ccc([N+](=O)[O-])cc1 (centres undefined) | 
5.47 | O=C(NC(Cc1ccc2cc(OCCCN3CCNCC3)ccc2c1)C(=O)O)c1ccc([N+](=O)[O-])cc1 (centres undefined) | 
6.08 | N=C(N)c1ccc(COc2ccc3cc(CC(NS(=O)(=O)c4ccccc4)C(=O)O)ccc3c2)cc1 (centres undefined) | pIC50 [2]: 4.56; pIC50 [3]: 4.63; pIC50 [4]: 4.64
5.48 | CCCCS(=O)(=O)NC(Cc1ccc2cc(OCc3ccc(C(=N)N)cc3)ccc2c1)C(=O)O (centres undefined) | 
5.40 | Cc1ccc(S(=O)(=O)NC(Cc2ccc3cc(OCc4ccc(C(=N)N)cc4)ccc3c2)C(=O)O)cc1 (centres undefined) | 
5.78 | COc1ccc(S(=O)(=O)NC(Cc2ccc3cc(OCCCN4CCNCC4)ccc3c2)C(=O)O)cc1 (centres undefined) | 
6.55 | O=C(O)C(Cc1ccc2cc(OCCCN3CCNCC3)ccc2c1)NS(=O)(=O)c1ccc(F)cc1 (centres undefined) | 
6.28 | CCCCS(=O)(=O)NC(Cc1ccc2cc(OCCCN3CCNCC3)ccc2c1)C(=O)O (centres undefined) | 
6.43 | O=C(O)C(Cc1ccc2cc(OCCCN3CCNCC3)ccc2c1)NS(=O)(=O)c1ccc(Br)cc1 (centres undefined) | 
5.97 | CCCC(=O)NC(Cc1ccc2cc(OCc3ccc(C(=N)N)cc3)ccc2c1)C(=O)O (centres undefined) | 
